Test results reported in ChEMBL document CHEMBL4196201, “Discovery of N-(4-{[5-Fluoro-7-(2-methoxyethoxy)quinazolin-4-yl]amino}phenyl)-2-[4-(propan-2-yl)-1 H-1,2,3-triazol-1-yl]acetamide (AZD3229), a Potent Pan-KIT Mutant Inhibitor for the Treatment of Gastrointestinal Stromal Tumors” (J Med Chem, 2018).

Assays:
[1] = tested on: Mast/stem cell growth factor receptor Kit (Homo sapiens), P10721 [UNDEFINED MUTATION]
[2] = tested on: Platelet-derived growth factor receptor alpha (Homo sapiens), P16234 [V561D,D842V]
BaF3 [3] = test: Antitumor activity against mouse BA/F3 cells expressing Kit exon 11 deletion (557 to 558 residues) and V654 mutant (unknown origin) allografted in CB17 SCID mouse assessed as inhibition of tumor growth at 80 mg/kg, po qd measured on last day of dosing; type: functional; settings: read-out: TGI
Method in brief: (§1)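 Ba/F3 cells bearing the KIT exon 11 del/D816H or exon 11 del/V654A mutation were grown as allografts in mice. Compounds were given p.o. once (QD) or twice daily (BD), and vehicle was given BD p.o. Tumor growth inhibition and regression (%) were taken on the last day of dosing. p-values were calculated relative to vehicle.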

[4] = Cytotoxicity in mouse parental BA/F3 cells incubated for 72 hrs by MTS assay; type: cell-based, BaF3
[5] = tested on: Mast/stem cell growth factor receptor Kit (Homo sapiens), P10721 [V560D,D816H]
[6] = molecular target: Mast/stem cell growth factor receptor Kit (Homo sapiens) (UniProt P10721)
[7] = molecular target: Platelet-derived growth factor receptor alpha (Homo sapiens) (UniProt P16234)
[8] = molecular target: Mast/stem cell growth factor receptor Kit (Homo sapiens) (UniProt P10721); remark: listed apart in the source
BaF3 [9] = test: Antitumor activity against mouse BA/F3 cells expressing Kit exon 11 deletion (557 to 558 residues) and V654 mutant (unknown origin) allografted in CB17 SCID mouse assessed as tumor regression at 80 mg/kg, po qd measured on last day of dosing; type: functional
Method in brief: as §1

[10] = tested on: Mast/stem cell growth factor receptor Kit (Homo sapiens), P10721 [UNDEFINED MUTATION]; remark: listed apart in the source
[11] = tested on: Mast/stem cell growth factor receptor Kit (Homo sapiens), P10721 [UNDEFINED MUTATION]; remark: listed apart in the source
[12] = molecular target: Platelet-derived growth factor receptor beta (Homo sapiens) (UniProt P09619); test: Inhibition of TEL-fused PDGFRbeta (unknown origin) transfected in mouse BA/F3 cells assessed as inhibition of cell growth incubated for 72 hrs by MTS assay; type: cell-based
[13] = tested on: Mast/stem cell growth factor receptor Kit (Homo sapiens), P10721 [UNDEFINED MUTATION]; remark: listed apart in the source
[14] = molecular target: Mast/stem cell growth factor receptor Kit (Homo sapiens) (UniProt P10721); remark: listed apart in the source
BaF3 [15] = test: Antitumor activity against mouse BA/F3 cells expressing Kit exon 11 deletion (557 to 558 residues) and V654 mutant (unknown origin) allografted in CB17 SCID mouse assessed as inhibition of tumor growth at 300 mg/kg, po qd measured on last day of dosing; type: functional; settings: read-out: TGI
Method in brief: as §1

[16] = molecular target: Mast/stem cell growth factor receptor Kit (Homo sapiens) (UniProt P10721); remark: listed apart in the source
BaF3 [17] = test: Antitumor activity against mouse BA/F3 cells expressing Kit exon 11 deletion (557 to 558 residues) and D816H mutant (unknown origin) allografted in CB17 SCID mouse assessed as tumor regression at 300 mg/kg, po qd measured on last day of dosing; type: functional
Method in brief: as §1

BaF3 [18] = test: Antitumor activity against mouse BA/F3 cells expressing Kit exon 11 deletion (557 to 558 residues) and D816H mutant (unknown origin) allografted in CB17 SCID mouse assessed as inhibition of tumor growth at 300 mg/kg, po qd measured on last day of dosing; type: functional; settings: read-out: TGI
Method in brief: as §1

BaF3 [19] = test: Antitumor activity against mouse BA/F3 cells expressing Kit exon 11 deletion (557 to 558 residues) and V654 mutant (unknown origin) allografted in CB17 SCID mouse assessed as tumor regression at 300 mg/kg, po qd measured on last day of dosing; type: functional
Method in brief: as §1

[20] = tested on: Mast/stem cell growth factor receptor Kit (Homo sapiens), P10721 [V560D]
[21] = tested on: Mast/stem cell growth factor receptor Kit (Homo sapiens), P10721 [UNDEFINED MUTATION]; remark: listed apart in the source

Sequence of Mast/stem cell growth factor receptor Kit (Homo sapiens), P10721 [UNDEFINED MUTATION] (P10721 whole entry, looked up, stated change not applied, the tested form may be a part): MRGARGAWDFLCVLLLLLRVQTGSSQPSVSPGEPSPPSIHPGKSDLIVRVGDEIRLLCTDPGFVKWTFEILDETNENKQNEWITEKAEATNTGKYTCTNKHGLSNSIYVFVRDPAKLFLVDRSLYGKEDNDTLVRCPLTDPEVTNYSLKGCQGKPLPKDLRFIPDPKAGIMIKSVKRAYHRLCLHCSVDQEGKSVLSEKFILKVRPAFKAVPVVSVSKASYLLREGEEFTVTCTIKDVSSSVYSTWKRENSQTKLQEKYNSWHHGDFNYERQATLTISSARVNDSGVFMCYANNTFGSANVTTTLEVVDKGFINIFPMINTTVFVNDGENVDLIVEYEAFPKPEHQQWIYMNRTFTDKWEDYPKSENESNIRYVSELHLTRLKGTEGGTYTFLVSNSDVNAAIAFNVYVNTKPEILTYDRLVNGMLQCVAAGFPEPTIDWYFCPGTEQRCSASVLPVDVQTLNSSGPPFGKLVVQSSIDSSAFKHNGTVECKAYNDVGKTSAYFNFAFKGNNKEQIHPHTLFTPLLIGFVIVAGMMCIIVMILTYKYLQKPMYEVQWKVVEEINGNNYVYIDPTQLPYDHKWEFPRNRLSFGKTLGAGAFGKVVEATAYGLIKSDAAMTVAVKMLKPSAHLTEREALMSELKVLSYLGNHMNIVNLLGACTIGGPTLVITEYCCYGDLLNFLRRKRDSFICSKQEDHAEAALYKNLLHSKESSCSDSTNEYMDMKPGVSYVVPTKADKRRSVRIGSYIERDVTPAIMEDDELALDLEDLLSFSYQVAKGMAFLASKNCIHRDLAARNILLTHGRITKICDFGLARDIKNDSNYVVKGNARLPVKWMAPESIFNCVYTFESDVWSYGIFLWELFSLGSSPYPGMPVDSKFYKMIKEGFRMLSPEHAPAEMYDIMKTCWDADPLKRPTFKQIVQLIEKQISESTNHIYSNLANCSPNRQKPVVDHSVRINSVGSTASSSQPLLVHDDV
Sequence of Mast/stem cell growth factor receptor Kit (Homo sapiens) (P10721 whole entry, the tested form may be a part): as the sequence (P10721 whole entry, looked up, stated change not applied, the tested form may be a part) above
Sequence of Platelet-derived growth factor receptor alpha (Homo sapiens), P16234 [V561D,D842V] (P16234 whole entry V561D/D842V, the tested form may be a part): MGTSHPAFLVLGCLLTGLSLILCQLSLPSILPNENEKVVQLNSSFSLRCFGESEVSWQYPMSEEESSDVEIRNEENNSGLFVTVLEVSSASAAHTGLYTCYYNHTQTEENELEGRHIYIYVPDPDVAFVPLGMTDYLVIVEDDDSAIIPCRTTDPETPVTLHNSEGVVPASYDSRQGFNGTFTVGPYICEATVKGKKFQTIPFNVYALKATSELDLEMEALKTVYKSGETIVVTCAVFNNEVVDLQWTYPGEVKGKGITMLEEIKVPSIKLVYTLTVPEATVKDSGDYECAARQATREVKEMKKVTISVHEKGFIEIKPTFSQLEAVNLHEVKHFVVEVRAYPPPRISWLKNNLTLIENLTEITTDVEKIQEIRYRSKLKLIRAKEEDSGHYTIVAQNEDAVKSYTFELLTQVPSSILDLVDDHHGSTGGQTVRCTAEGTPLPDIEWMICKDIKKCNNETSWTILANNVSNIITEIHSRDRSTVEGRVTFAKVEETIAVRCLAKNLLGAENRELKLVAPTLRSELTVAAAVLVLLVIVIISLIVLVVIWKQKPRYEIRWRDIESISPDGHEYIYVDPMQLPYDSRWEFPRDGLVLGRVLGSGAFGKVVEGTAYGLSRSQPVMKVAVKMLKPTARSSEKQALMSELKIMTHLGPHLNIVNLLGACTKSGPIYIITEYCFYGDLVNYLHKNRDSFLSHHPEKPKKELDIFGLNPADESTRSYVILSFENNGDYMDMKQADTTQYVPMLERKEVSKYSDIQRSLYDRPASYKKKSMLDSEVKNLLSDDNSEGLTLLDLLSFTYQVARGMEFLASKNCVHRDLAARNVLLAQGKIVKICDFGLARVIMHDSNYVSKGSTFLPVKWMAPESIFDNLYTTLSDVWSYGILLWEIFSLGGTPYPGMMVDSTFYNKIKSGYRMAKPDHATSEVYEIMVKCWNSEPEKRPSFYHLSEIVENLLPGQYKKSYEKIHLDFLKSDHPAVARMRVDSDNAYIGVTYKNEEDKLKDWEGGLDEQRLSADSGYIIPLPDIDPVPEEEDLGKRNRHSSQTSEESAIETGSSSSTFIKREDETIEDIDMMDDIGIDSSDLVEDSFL
Sequence of Platelet-derived growth factor receptor beta (Homo sapiens) (P09619 whole entry, the tested form may be a part): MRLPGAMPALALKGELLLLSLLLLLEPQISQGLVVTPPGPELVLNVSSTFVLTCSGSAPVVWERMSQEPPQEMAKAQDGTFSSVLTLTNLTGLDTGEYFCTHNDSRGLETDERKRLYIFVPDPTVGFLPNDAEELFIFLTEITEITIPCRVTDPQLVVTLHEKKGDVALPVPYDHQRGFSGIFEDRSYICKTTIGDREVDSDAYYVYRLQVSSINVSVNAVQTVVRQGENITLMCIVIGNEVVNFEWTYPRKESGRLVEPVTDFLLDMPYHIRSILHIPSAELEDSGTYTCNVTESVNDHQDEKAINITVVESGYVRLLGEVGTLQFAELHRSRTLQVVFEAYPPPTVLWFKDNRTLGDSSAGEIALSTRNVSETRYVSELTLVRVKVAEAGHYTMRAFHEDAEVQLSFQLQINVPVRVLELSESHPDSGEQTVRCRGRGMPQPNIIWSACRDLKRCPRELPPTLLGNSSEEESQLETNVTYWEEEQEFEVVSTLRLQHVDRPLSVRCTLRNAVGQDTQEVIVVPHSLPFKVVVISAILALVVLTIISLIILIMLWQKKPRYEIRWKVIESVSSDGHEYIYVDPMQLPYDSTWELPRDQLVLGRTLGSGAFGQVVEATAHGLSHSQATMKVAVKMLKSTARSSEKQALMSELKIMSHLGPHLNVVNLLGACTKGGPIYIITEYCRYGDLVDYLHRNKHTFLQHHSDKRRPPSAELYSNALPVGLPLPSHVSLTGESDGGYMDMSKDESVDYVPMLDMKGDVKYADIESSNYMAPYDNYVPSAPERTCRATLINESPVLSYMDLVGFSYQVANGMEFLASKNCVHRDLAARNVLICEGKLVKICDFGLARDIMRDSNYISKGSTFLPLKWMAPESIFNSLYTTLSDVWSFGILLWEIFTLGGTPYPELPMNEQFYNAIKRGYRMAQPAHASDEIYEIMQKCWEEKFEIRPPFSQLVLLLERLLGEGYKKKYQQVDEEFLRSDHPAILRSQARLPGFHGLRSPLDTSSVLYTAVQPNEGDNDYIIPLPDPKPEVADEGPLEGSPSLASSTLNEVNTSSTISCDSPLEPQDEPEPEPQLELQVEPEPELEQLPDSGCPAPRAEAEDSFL
Sequence of Mast/stem cell growth factor receptor Kit (Homo sapiens), P10721 [V560D,D816H] (P10721 whole entry V560D/D816H): as the sequence (P10721 whole entry, looked up, stated change not applied, the tested form may be a part) above, with V560D, D816H counted along it
Sequence of Platelet-derived growth factor receptor alpha (Homo sapiens) (P16234 whole entry): as the sequence (P16234 whole entry V561D/D842V, the tested form may be a part) above, with D561V, V842D counted along it
Sequence of Mast/stem cell growth factor receptor Kit (Homo sapiens), P10721 [V560D] (P10721 whole entry V560D): as the sequence (P10721 whole entry, looked up, stated change not applied, the tested form may be a part) above, with V560D counted along it

GI50 [1] [nM]	GI50 [2] [nM]	GI50 [5] [nM]	GI50 [6] [nM]	GI50 [8] [nM]	GI50 [10] [nM]	GI50 [12] [nM]	GI50 [13] [nM]	SMILES	GI50 at 72 h [4] [nM]	further results
398 to 400	631	696	12	4	782	114	214	CCN(CC)CCNC(=O)c1c(C)[nH]c(/C=C2\C(=O)Nc3ccc(F)cc32)c1C [SUNITINIB]	4790	inhibition in vivo at 80 mg/kg (BaF3 [3]): > 100%; GI50 [7]: 30 nM; Activity (BaF3 [9]): 87%; GI50 [11]: 271 nM
535 to 537	567	1190	3950	17	669	102	216	Cc1ccc(NC(=O)c2ccc(CN3CCN(C)CC3)cc2)cc1Nc1nccc(-c2cccnc2)n1 [IMATINIB]	> 10000	GI50 [14]: 192 nM; inhibition in vivo at 300 mg/kg (BaF3 [15]): 34%; GI50 [16]: 2750 nM; Activity (BaF3 [17]): 0%; inhibition in vivo at 300 mg/kg (BaF3 [18]): 43%; Activity (BaF3 [19]): 0%; GI50 [20]: 70 nM; GI50 [21]: 312 nM
